We go through one molecule from PubChem BioAssay AID504483 (The Scripps Research Institute Molecular Screening Center, 2011).

Activity calls are given as the source filed them.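 The calls were made as follows: active = inhibition of the enzyme at or above 50% at 0.1 µM compound; inactive = the rest.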

The assay addresses Platelet-activating factor acetylhydrolase (Mus musculus) (UniProt Q60963). Description: mouse pPAFAH inhibition, late-stage follow-up, selectivity assay for PAFAH2 inhibitor project, cell lysate, gel-based competitive ABPP, COS-7 proteome, fluorescence (AID 504483). Conditions: murine pPAFAH, gel ABPP FP-Rh, at 1 µM (top of the series). The gist of the method: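 System: soluble COS-7 proteome expressing murine pPAFAH; Amount: proteome 1 mg/mL; Reagent: rhodamine fluorophosphonate probe FP-Rh, 2 µM final; Times: compound 30 min at 25 °C, FP-Rh 30 min; Measured by: in-gel fluorescence scan after SDS-PAGE, band integrated optical density; Measure: % inhibition versus DMSO control; Benchmarks: DMSO-only high, blank-gel background low.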

Sequence of Platelet-activating factor acetylhydrolase (Mus musculus) (Q60963 whole entry, looked up): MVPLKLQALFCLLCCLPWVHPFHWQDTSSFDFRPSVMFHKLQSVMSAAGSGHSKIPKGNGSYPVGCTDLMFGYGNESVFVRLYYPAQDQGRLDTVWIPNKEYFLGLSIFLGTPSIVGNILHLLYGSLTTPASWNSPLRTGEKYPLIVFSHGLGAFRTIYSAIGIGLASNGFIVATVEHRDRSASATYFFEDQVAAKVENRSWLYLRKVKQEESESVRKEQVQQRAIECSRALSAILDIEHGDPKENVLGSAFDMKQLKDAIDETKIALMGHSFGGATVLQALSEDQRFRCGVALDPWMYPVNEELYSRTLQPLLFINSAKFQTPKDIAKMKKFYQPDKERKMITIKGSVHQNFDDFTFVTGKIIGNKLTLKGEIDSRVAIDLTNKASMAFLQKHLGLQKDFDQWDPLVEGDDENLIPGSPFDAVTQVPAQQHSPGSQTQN

As a reminder, the inhibition is the drop in the measured response relative to a control, in per cent. Take `O=C(N1CCCC1)n1ncc(-c2ccc(-c3ccccc3)cc2)n1`: the inhibition is 85% (inactive).
